Assay results as given in PMC7391373 (ACS Omega, 2020).

Experiments:
[1] = test system: P. falciparum RKL-9 (chloroquine-resistant); assay: schizont maturation inhibition assay, RKL-9 strain; type: cell-based, Plasmodium falciparum
Method in brief: (§1)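 P. falciparum (3D7 chloroquine-sensitive; RKL-9 chloroquine-resistant) was cultured in A+ human erythrocytes in RPMI-1640 with 10% human AB+ serum. Ring-synchronized parasites (2–3% parasitemia, 1.8% final haematocrit) were exposed in duplicate to test compound at 1–16 μg/mL for 48 h at 37 °C, 5% CO2. Positive controls were chloroquine 10 μM and artesunate 2 μM. Schizont inhibition versus controls was scored on Giemsa smears. SI was calculated as CC50 (HeLa/fibroblasts) divided by IC50.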

[2] = test system: P. falciparum 3D7 (chloroquine-sensitive); assay: schizont maturation inhibition assay, 3D7 strain; type: cell-based, Plasmodium falciparum
Method in brief: as §1

[3] = test system: Plasmodium berghei (NK-65); assay: in vivo suppressive activity, Peter's 4 day test; settings: for chemosuppression (%), day 5 / parasitemia (%), day 5 / mean survival time (MST): mice; for parasitemia (%), day 28: surviving mice
Method in brief: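 Peters 4-day suppressive test in Laca Swiss albino mice (6–8 weeks, 25 ± 2 g), five per group. On D0, mice received 1 × 10^6 P. berghei NK-65-infected erythrocytes i.p. Dosing began 1 h post-inoculation, oral, once daily D0–D3 (0.2 mL). Giemsa tail smears were taken 24 h after the last dose. Chemosuppression was calculated from mean parasitemia relative to infected controls. Survival and parasitemia were followed to day 28.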

[4] = biochemical assays, liver and kidney function tests; type: in vivo, Mus musculus
Method in brief: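 In P. berghei-infected Laca mice (oral dosing once daily D0–D3), blood was collected from the tail vein on day 10 and from survivors on day 28. Serum ALP, SGOT, SGPT and bilirubin (liver) and urea and creatinine (kidney) were measured with commercial diagnostic kits. Data are mean ± SD, five mice per group.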

[5] = test system: RAW 264.7 murine macrophage cells; assay: determination of nitric oxide; type: cell-based
[6] = acute toxicity; oral administration; cited from earlier work
[7] = in vitro cytotoxicity, MTT assay, dermal fibroblasts; type: cell-based; settings: human, primary culture of normal human dermal fibroblasts
Method in brief: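 HeLa cells and primary normal human dermal fibroblasts (fibroblasts used within seven passages) were kept in DMEM with 10% fetal calf serum and 2 mM glutamine at 37 °C, 5% CO2. Cells were seeded at 5000–10 000 per well; after 24 h they received test compound (10–640 μg) in duplicate for 48 h. MTT (1 mg/mL stock) was added for 1 h, formazan was dissolved in DMSO, and OD was read at 450 nm.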

[8] = monotherapy 10 mg/kg oral OD D0–D3
[9] = monotherapy 20 mg/kg oral OD D0–D3
[10] = monotherapy 50 mg/kg oral OD D0–D3
[11] = monotherapy 100 mg/kg oral OD D0–D3
[12] = monotherapy 4 mg/kg oral OD D0–D3

## CCN(CC)CCCC(C)Nc1ccnc2cc(Cl)ccc12 (centres unmarked) [chloroquine, reference compound]
[1]; Plasmodium falciparum
  inhibition at 10 µM: 96.8%
[2]; Plasmodium falciparum, 3D7
  inhibition at 10 µM: 96.8%
[3]; [8]
  chemosuppression (%), day 5: 94.22%
  parasitemia (%), day 5: 1.68 ± 1.06 (n = 5) %
  parasitemia (%), day 28: 0 ± 0 (n = 5) %

## COC(=O)[C@@H]1Cc2c([nH]c3ccccc23)[C@@H](c2ccc3c(c2)OCO3)N1 [9a, (1R,3S)-methyl 1-(benzo[d][1,3]dioxol-5-yl)-2,3,4,9-tetrahydro-1H-pyrido[3,4-b]indole-3-carboxylate]
[1]; CC50 / IC50 on RKL-9
  selectivity index (SI): > 10
[1]; Plasmodium falciparum, 48 h, RKL-9 strain
  IC50: < 1 µg/mL
[1]; Plasmodium falciparum, read-out: inhibition (schizont maturation)
  inhibition at 1 µg/mL: > 75%
[4]; monotherapy 100 mg/kg
  levels of renal function biomarkers (creatinine, urea): within the normal range
[4]; monotherapy 50 and 100 mg/kg, day 10 and day 28
  levels of ALP, SGOT, SGPT, and bilirubin: within normal range
[2]; CC50 / IC50 on 3D7
  selectivity index (SI): > 10
[2]; Plasmodium falciparum, 3D7, 48 h, 3D7 strain, 48 h
  IC50: < 1 µg/mL
[2]; Plasmodium falciparum, 3D7, read-out: inhibition (schizont maturation)
  inhibition at 1 µg/mL: > 75%
[5]; 100 μg/mL
  nitrite production from macrophages: comparable to the normal cells
[6]
  LD50: > 4000 mg/kg
[3]; [8]
  chemosuppression (%), day 5: 40.49%
  parasitemia (%), day 5: 17.31 ± 2.40 (n = 5) %
[3]; [9]
  chemosuppression (%), day 5: 46.82%
  parasitemia (%), day 5: 15.47 ± 2.69 (n = 5) %
[3]; [10]
  chemosuppression (%), day 5: 64.76%
  parasitemia (%), day 5: 10.25 ± 4.93 (n = 5) %
  parasitemia (%), day 28: 3.43 ± 0.51 (n = 2) %
[3]; monotherapy 50 mg/kg
  mean survival time (MST): 21.8 ± 6.09 days
[3]; [11]
  chemosuppression (%), day 5: 91.19%
  parasitemia (%), day 5: 2.56 ± 1.71 (n = 5) %
  parasitemia (%), day 28: 2.41 ± 0.97 (n = 3) %
[3]; monotherapy 100 mg/kg
  mean survival time (MST): 22.6 ± 7.79 days
[7]
  viability at 48 h, 640 μg/mL: 56.5 ± 5.07%

## C[C@H]1[C@H](OC(=O)CCC(=O)O)O[C@@H]2O[C@@]3(C)CC[C@H]4[C@H](C)CC[C@@H]1[C@@]24OO3 [artesunate, reference compound]
[1]; Plasmodium falciparum
  inhibition at 2 µM: 100%
[2]; Plasmodium falciparum, 3D7
  inhibition at 2 µM: 100%
[5]; 2 μM
  nitrite production from macrophages: comparable to the normal cells
[3]; [12]
  chemosuppression (%), day 5: 94.01%
  parasitemia (%), day 5: 1.74 ± 0.83 (n = 5) %
[3]; monotherapy 4 mg/kg
  mean survival time (MST): 18.6 ± 2.19 days
[3]; [10]
  chemosuppression (%), day 5: 99.89%
  parasitemia (%), day 5: 0.03 ± 0.01 (n = 5) %
  parasitemia (%), day 28: 0 ± 0 (n = 2) %
[3]; monotherapy 50 mg/kg
  mean survival time (MST): 22.4 ± 5.77 days
